# Structures can show the parent of a compound that is named as a salt.
# Assays:
# [1] = Selectivity index, ratio of pED40 for tissue contractility to pED40 for maximum driving response in New Zealand White rabbit isolated atria; set-up: species or system Oryctolagus cuniculus, Cardiac atrium
# Outline: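 Ratio of ED40 for contractility to ED40 for MDF. Both come from the same cumulative 15-min dosing of paced isolated atria, with three tissues per compound.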
# [2] = tested on: Heart; test: Antiarrhythmic activity in New Zealand White rabbit isolated atria assessed as reduction of maximum driving frequency after 15 mins; format: functional, Oryctolagus cuniculus
# Outline: (§1)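 Isolated atria stabilized 90 min, paced by 2-ms pulses via platinum electrodes near SA node at 2.5× threshold voltage (threshold found at 240 pulses/min, mean of three). MDF averaged over three determinations. Drug added cumulatively without washout, reading 15 min after each dose, until MDF fell ~60%. Percent decrease in MDF or peak height plotted against log molar concentration and fitted by linear regression. Log ED40 read graphically. Three tissues per compound, averaged with SD.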
# [3] = Octanol-phosphate buffer partition coefficient, log P of the compound; format: physicochemical
# Outline: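 Compound stock in octanol-saturated buffer, about 0.05 mg/mL. Shaken with octanol 2 h at 37 °C, 200 oscillations/min, then centrifuged 2000 rpm for 4 min. Buffer-phase UV absorbance at λmax near 300 nm measured before and after. P = (Astd − Aext)/(Aext·f), with f the octanol:buffer volume ratio. Run in triplicate.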
# [4] = Negative inotropic activity in New Zealand White rabbit isolated atria assessed as reduction of tissue contractility after 15 mins; set-up: species or system Oryctolagus cuniculus, Cardiac atrium; conditions: 0.25 h; outline: as §1
# [5] = Selectivity index, ratio of pED40 for tissue contractility to pED40 for maximum driving response in New Zealand White rabbit isolated atria in presence of 4X10'-8 M propranolol; set-up: species or system Oryctolagus cuniculus, Cardiac atrium
# [6] = tested on: Heart; test: Antiarrhythmic activity in New Zealand White rabbit isolated atria assessed as reduction of maximum driving frequency after 15 mins in presence of 4X10'-8 M propranolol; format: functional, Oryctolagus cuniculus; outline: as §1
# [7] = Negative inotropic activity in New Zealand White rabbit isolated atria assessed as reduction of tissue contractility after 15 mins in presence of 4X10'-8 M propranolol; set-up: species or system Oryctolagus cuniculus, Cardiac atrium; conditions: 0.25 h; outline: as §1
SMILES,logP [3],pED40 [4],pED40 [7],Selectivity Index [1],pED40 [2],Selectivity Index [5],pED40 [6]
CCCCNCC(O)COc1cccc2ccccc12 (stereo unspecified),2.08,5.38,–,1.8,5.64,–,–
COCCCNCC(O)COc1cccc2ccccc12 (stereo unspecified),1.28,5.4,–,1.5,5.45,–,–
Cl.NCCCNCC(O)COc1cccc2ccccc12 (stereo unspecified),-0.19,4.47,–,1,4.5,–,–
Cl.NC(=O)CCCNCC(O)COc1cccc2ccccc12 (stereo unspecified),0.31,–,4.79,–,–,1.4,4.89
Cl.O=C(O)CCCNCC(O)COc1cccc2ccccc12 (stereo unspecified),0.21,3.02,–,2,3.41,–,–
C[N+](C)(C)CCCNCC(O)COc1cccc2ccccc12.Cl.[Cl-] (stereo unspecified),-1.89,3.06,–,1.1,3.08,–,–

# More lines, main results first:
logP [3],pED40 [4],pED40 [7],SMILES,Selectivity Index [1],pED40 [2],Selectivity Index [5],pED40 [6]
2.71,5.53,–,Br.CC(C)NCC(O)COc1c(Br)cc(Br)c2ccccc12 (stereo unspecified),0.4,5.1,–,–
2,5.26,–,CC(C)NCC(O)COc1ccc(Cl)c2ccccc12 (stereo unspecified),0.9,5.2,–,–
-0.27,4.92,–,CC(C)NCC(O)COc1ccc(N)c2ccccc12.Cl (stereo unspecified),1.6,5.02,–,–
-0.51,3.35,–,CC(C)NCC(O)COc1ccc(S(N)(=O)=O)c2ccccc12.Cl (stereo unspecified),1.7,3.58,–,–
0.39,4.39,–,CC(C)NCC(O)COc1ccc(O)c2ccccc12 (stereo unspecified) [4-HYDROXYPROPRANOLOL SULFATE],1.8,4.6,–,–
–,5.21,–,CC(C)NCC(O)COc1cccc2ccccc12 (stereo unspecified) [PROPRANOLOL],–,5.43,–,–

# Reference: ChEMBL document CHEMBL3243947 (J Med Chem, 1979)
